The list is not random: actives were taken first. Their share in the collection is about 2.3%.
TRPC4 block: inhibitors of mouse TRPC4 channel | B-score at 10 µM | HEK293 TRPC4beta/mu-opioid, DAMGO-evoked Fluo4 calcium flux; hits give low values | Q9QUQ5 | AID 2247 | 0.39% of 300,000 active;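 active = B-score over 3 SD under the library average, no early fluorescence shift, positive overall ratio signal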
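Material: HEK293 cells with stable TRPC4beta plus mu-opioid receptor expression / Probe or stimulus: DAMGO in two steps, submaximal then maximal / Compound: single concentration per test compound / Technique: kinetic Fluo4 fluorescence imaging of calcium influx / Read-out: per-well B score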
TRPC6 inh: blocks the mouse TRPC6 cation channel. B-score at 10 µM. HEK293-TRPC6, membrane potential dye, ACh-evoked depolarization; hits give low values. Q61143. AID 2553. 1.1% of 310,000 active;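 active = B-score under library mean minus 3 SD, initial fluorescence not abnormally high, positive integrated signal ratio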;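 note: B-score derived from integrated fluorescence ratio over the kinetic read; more negative B-score means stronger inhibition of depolarization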
Target sequence (Q61143 whole entry, looked up): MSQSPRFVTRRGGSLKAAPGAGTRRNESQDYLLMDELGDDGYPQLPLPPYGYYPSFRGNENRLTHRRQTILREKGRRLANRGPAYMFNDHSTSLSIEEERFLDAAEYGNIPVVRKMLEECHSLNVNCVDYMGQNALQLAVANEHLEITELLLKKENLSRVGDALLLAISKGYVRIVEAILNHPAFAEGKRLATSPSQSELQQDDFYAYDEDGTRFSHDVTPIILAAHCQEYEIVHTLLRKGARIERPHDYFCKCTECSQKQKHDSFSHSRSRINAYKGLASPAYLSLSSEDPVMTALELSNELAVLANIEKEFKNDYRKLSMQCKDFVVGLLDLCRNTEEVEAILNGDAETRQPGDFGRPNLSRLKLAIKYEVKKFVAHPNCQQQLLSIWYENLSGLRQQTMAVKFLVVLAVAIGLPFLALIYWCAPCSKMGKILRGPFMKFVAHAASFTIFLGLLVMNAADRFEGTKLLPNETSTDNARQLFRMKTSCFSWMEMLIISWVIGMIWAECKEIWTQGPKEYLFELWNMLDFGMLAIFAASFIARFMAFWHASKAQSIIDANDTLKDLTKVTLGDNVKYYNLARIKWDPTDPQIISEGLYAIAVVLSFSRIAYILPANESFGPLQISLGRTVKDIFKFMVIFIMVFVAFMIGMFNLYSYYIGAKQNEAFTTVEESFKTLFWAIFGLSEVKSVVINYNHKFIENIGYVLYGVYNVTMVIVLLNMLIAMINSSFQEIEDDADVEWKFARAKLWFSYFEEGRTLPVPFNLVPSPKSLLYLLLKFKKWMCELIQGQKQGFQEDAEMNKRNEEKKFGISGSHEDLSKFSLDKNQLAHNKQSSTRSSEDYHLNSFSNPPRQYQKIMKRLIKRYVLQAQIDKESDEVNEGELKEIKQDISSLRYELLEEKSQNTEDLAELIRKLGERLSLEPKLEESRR
TRPC4 potent: TRPC4 (mouse) allosteric potentiation | Q9QUQ5 | HEK293 TRPC4beta/mu-opioid, DAMGO EC20, Fluo-4 Ca2+ flux; hits give high values | B-score at 10 µM | 0.42% of 310,000 active;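 active = B-score of calcium response area above 5 SD of library B-scores, with initial fluorescence ratio within 5 SD of library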
TRPC4 act: opens the mouse TRPC4 cation channel | Q9QUQ5 | HEK293 TRPC4beta/mu-opioid, Fluo4 calcium fluorescence; hits give high values | B-score at 10 µM | 0.49% of 310,000 active | AID 2237;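 active = B-score above 5 SD of library B-scores, and initial fluorescence ratio not above library mean plus 5 SD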;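 note: positive B-score marks a calcium rise read as TRPC4 activation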
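Assay system: HEK293 cells stably co-expressing mouse TRPC4beta and mu-opioid receptor / Timing: Fluo4 dye loading 45 min at room temperature, 110 s recording / Signal: Fluo4 calcium-sensitive dye fluorescence, kinetic, 1 Hz baseline / Read-out: integrated baseline-normalised fluorescence ratio, converted to per-well B score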
TRPC6 act: mouse TRPC6 channel activation; 0.13% of 310,000 active; HEK293-TRPC6 membrane potential dye fluorescence; hits give high values; B-score at 10 µM; Q61143;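 active = B-score of the integrated fluorescence ratio above library mean plus 3 SD, and starting fluorescence ratio within library mean plus 5 SD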;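 note: higher score means more depolarization so channel activation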
TRPC4 sel inh 2: second check of whether TRPC6 inhibitors also affect mouse TRPC4 | shares compounds with TRPC6 inh | HEK293 TRPC4/MOR, membrane potential dye fluorescence; channel activated by saturating DAMGO dose | inhibition, % at 10 µM | 42% of 920 active | AID 2776;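 active = compounds whose fluorescence signal differed from control wells by over 3 SD, either direction, in both duplicate plates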
TRPC4 spec: selectivity of TRPC6 inhibitors: effect on mouse TRPC4. shares compounds with TRPC6 inh. AID 2777. activity change, negative = inhibition, % at 10 µM. 61% of 920 active. HEK293 TRPC4/mu-opioid, membrane potential fluorescence;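 active = rise or fall in signal beyond 3 SD of buffer-only wells in both replicate plates, either sign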;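 note: integrated kinetic ratio of fluorescence range over baseline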
HEK293 MPD ctr 2-1: second check of TRPC6 inhibitor effects in parental HEK293 cells. shares compounds with TRPC6 inh. parental HEK293 membrane potential dye fluorescence; maximal acetylcholine challenge after compound addition. signal change vs control, % at 10 µM. 31% of 920 active;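 active = membrane potential signal moving either way by over 3 SD of the maximum-effect control, in both duplicate plates, meaning non-specific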
HEK293 MPD ctr-1: checks TRPC6 inhibitor effects in parental HEK293 cells. membrane potential signal change, % at 10 µM. shares compounds with TRPC6 inh. 60% of 920 active. parental HEK293 membrane potential dye fluorescence;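 active = membrane potential signal shifting up or down by more than 3 SD of buffer-only wells, on both duplicate plates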
HEK293 MPD ctr-2: checks TRPC6 modulator effects in parental HEK293 cells; AID 488924; membrane potential dye fluorescence; 51% of 2,400 active; shares compounds with TRPC6 inh; membrane potential signal change, % at 10 µM;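 active = membrane potential signal moves up or down beyond 5 SD from buffer-only wells, on both duplicate plates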
HEK293 MPD ctr 2-2: second counter-screen for TRPC6 modulators: effect in parental HEK293 cells; inhibition, % at 10 µM; 14% of 2,400 active; membrane potential dye fluorescence; after compound, maximal acetylcholine stimulation; shares compounds with TRPC6 inh;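 active = membrane potential signal drops by more than 5 SD from the mean control signal, in both duplicate plates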
TRPC4 ctr mod: tests whether TRPC6 modulators also affect mouse TRPC4; HEK293 TRPC4/mu-opioid, membrane potential fluorescence; AID 488927; percent change from control (negative = decrease, positive = increase), % at 10 µM; shares compounds with TRPC6 inh; 69% of 2,400 active;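 active = membrane potential signal moved up or down beyond 5 SD of buffer control wells, in both duplicate plates, actives on both sides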
TRPC4 ctr inh 2: mouse TRPC4 off-target activity of TRPC6 modulators, second screen; shares compounds with TRPC6 inh; HEK293 TRPC4/mu-opioid, membrane potential dye fluorescence; stimulated with maximal-effect DAMGO; inhibition, % at 10 µM; 55% of 2,400 active; AID 488928;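 active = drop in membrane potential signal beyond 5 SD of the control wells in both duplicate plates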;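 note: TRPC4 counter screen for TRPC6 hits run under conditions tuned for TRPC6 not TRPC4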
TRPC6 inh conf: confirmation of mouse TRPC6 inhibitors; shares compounds with TRPC6 inh; HEK293-TRPC6, membrane potential dye, ACh-evoked depolarization; inhibition, % at 10 µM; 43% of 3,300 active; AID 488960;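 active = fluorescence ratio falls more than 5 SD below the full-stimulation control mean, in both duplicate runs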;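 note: integrated fluorescence ratio of peak minus minimum over baseline after agonist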
TRPC6 act conf: confirmation of mouse TRPC6 activators; shares compounds with TRPC6 inh; 11% of 2,800 active; HEK293-TRPC6 membrane potential dye fluorescence, FDSS; activation, % at 10 µM;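 active = ratio signal rise beyond 5 SD above unstimulated control wells' mean, seen in both duplicate runs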
Of the large screens only hits and unclear results are named; the others gave an inactive call (follow-up assays come after a bar, where shown).

Cc1nc(CN2CCN(Cc3nc(C(c4ccccc4)c4ccccc4)no3)CC2)cs1	TRPC6 inh -6.4 | HEK293 MPD ctr-2 101% | HEK293 MPD ctr 2-2 inactive | TRPC4 ctr mod 10% | TRPC4 ctr inh 2 inactive | TRPC6 inh conf 48%
Cc1cc[n+](CC[n+]2ccc(C)cc2)cc1	none
N=c1c(C(=O)NCCN2CCOCC2)cc2c(=O)n3ccccc3nc2n1Cc1ccc(F)cc1	TRPC6 inh -7.7 | HEK293 MPD ctr-2 -74% | HEK293 MPD ctr 2-2 90% | TRPC4 ctr mod -17% | TRPC4 ctr inh 2 45% | TRPC6 inh conf 56% | TRPC6 act conf inactive
CC1CCC(C(C)C)C(OCC(O)C[N+]2(C)CCCCC2)C1 (stereo not drawn)	none
Cc1cc(C)c(OCCCCN2CCNCC2)c(C)c1	TRPC6 inh -5.7 | HEK293 MPD ctr-2 inactive | HEK293 MPD ctr 2-2 inactive | TRPC4 ctr mod inactive | TRPC4 ctr inh 2 54% | TRPC6 inh conf 44%
COc1ccc(N2CCN(C(c3nnnn3C3CCCC3)C(C)C)CC2)cc1 (stereo not drawn)	none
O=C(O)C1CC(c2ccccc2)=Nc2ccccc2S1 (stereo not drawn)	TRPC6 inh -5.3 | HEK293 MPD ctr-2 136% | HEK293 MPD ctr 2-2 inactive | TRPC4 ctr mod 28% | TRPC4 ctr inh 2 inactive | TRPC6 inh conf inactive
CCOc1ccc(NC(=O)CCS(=O)(=O)c2ccc(Br)cc2)cc1	none
CC(=O)Nc1ccc(Nc2nc(C)nc3c2oc2ccccc23)cc1	none
CCCC(O)(CCN1CCOCC1)c1ccc(Br)cc1 (stereo not drawn)	TRPC4 block -6, TRPC6 inh -7.51 | TRPC4 sel inh 2 76.5% | TRPC4 spec 4.2% | HEK293 MPD ctr 2-1 inactive | HEK293 MPD ctr-1 3.6% | TRPC6 inh conf inactive | TRPC6 act conf inactive
O=C(Nc1ccccc1)Nc1ccc(Cl)nc1Cl	none
CCN1CCCC1CNC(=O)C1CCN(Cc2nc(-c3cccc(Br)c3)oc2C)CC1 (stereo not drawn)	TRPC6 inh -8.9 | TRPC4 sel inh 2 60% | TRPC4 spec -18% | HEK293 MPD ctr 2-1 inactive | HEK293 MPD ctr-1 -240% | TRPC6 inh conf inactive | TRPC6 act conf inactive
Cc1ccc(-n2ncc(C(=O)N3CCN(C(=O)c4ccco4)CC3)c2-n2cccc2)cc1	TRPC6 inh -5.3 | HEK293 MPD ctr-2 inactive | HEK293 MPD ctr 2-2 inactive | TRPC4 ctr mod 9.0% | TRPC4 ctr inh 2 inactive | TRPC6 inh conf 59%
O=C(CCCSc1nnc(-c2cccs2)n1CC1CCCO1)c1ccccc1 (stereo not drawn)	TRPC6 inh -5.18 | HEK293 MPD ctr-2 186.5% | HEK293 MPD ctr 2-2 inactive | TRPC4 ctr mod 33.5% | TRPC4 ctr inh 2 inactive | TRPC6 inh conf inactive
CN(C)CCCNc1c2c(nc3cc(-c4cccc(F)c4)nn13)CCC2	TRPC6 inh -7.27, TRPC4 act 123 | HEK293 MPD ctr-2 inactive | HEK293 MPD ctr 2-2 126.5% | TRPC4 ctr mod -20.5% | TRPC4 ctr inh 2 51.5% | TRPC6 inh conf 78.5% | TRPC6 act conf inactive
CCN(CC)CCCC(C)NC(=O)c1c(NC(=O)c2ccccc2)sc2c1CCCC2 (stereo not drawn)	TRPC6 inh -6.1 | HEK293 MPD ctr-2 inactive | HEK293 MPD ctr 2-2 inactive | TRPC4 ctr mod -20% | TRPC4 ctr inh 2 81% | TRPC6 inh conf 60% | TRPC6 act conf inactive
COc1ccc(/C=C2/C(=N)N3N=C(CC(=O)N4CCCC4)SC3=NC2=O)cc1	TRPC6 act 12 | HEK293 MPD ctr-2 163% | HEK293 MPD ctr 2-2 inactive | TRPC4 ctr mod 24% | TRPC4 ctr inh 2 inactive | TRPC6 inh conf inactive | TRPC6 act conf 84%
COc1ccc2nccnc2c1[N+](=O)[O-]	none
c1ccc(-c2nc(N3CCNCC3)nc3ccccc23)cc1	TRPC6 inh -8, TRPC4 potent 18 | TRPC4 sel inh 2 40% | TRPC4 spec inactive | HEK293 MPD ctr 2-1 inactive | HEK293 MPD ctr-1 4.7% | TRPC6 inh conf inactive | TRPC6 act conf inactive
O=C(O)Cc1ccc(NC(=O)c2ccc(NC(=O)C3CC3)cc2)cc1	none
O=C(C[n+]1ccccc1)Nc1ccccc1C(=O)O	none
CCOC(=O)c1c(C)n(-c2ccccc2)c2ccc(O)c(CN(C)C)c12	TRPC6 inh -6.5 | HEK293 MPD ctr-2 -90% | HEK293 MPD ctr 2-2 inactive | TRPC4 ctr mod -18% | TRPC4 ctr inh 2 65% | TRPC6 inh conf 69% | TRPC6 act conf inactive
CCCCn1c2c(c(=N)c3ccccc31)CCC2	TRPC6 inh -7.2 | TRPC4 sel inh 2 60% | TRPC4 spec -29% | HEK293 MPD ctr 2-1 -20% | HEK293 MPD ctr-1 -508% | TRPC6 inh conf 83% | TRPC6 act conf inactive
O=C(N/N=C/c1ccccc1F)c1ccccc1OCc1ccccc1	none
CC(C)c1ccccc1OS(N)(=O)=O	none (no result: TRPC4 block)

Screening data from PubChem BioAssay.
